Data published in paper PMC10650344 (RSC Medicinal Chemistry, 2023).
≈ marks a conversion by molar mass, not a printed value.

Key:
[1] = test system: differentiated SHSY-5Y cells; assay: MTT cell viability; type: cell-based, human; conditions: 12.5–100 μg mL^−1, 24 h
Outline: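 Neuron-like cultures made by differentiating SH-SY5Y with 10 μM retinoic acid for 8 days, then 25 nM BDNF for 5 days. Cells incubated 24 h with test compound at 12.5–100 μg mL⁻¹. Controls: untreated cells, and cells given 1.0% Triton X-100. MTT (5 mg mL⁻¹ solution) added for 3 h at 37 °C, formazan dissolved in DMSO, absorbance read at 570 nm. Three independent experiments, mean ± SD.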

[2] = test system: differentiated SHSY-5Y cells; assay: Genotoxicity analysis by Hoechst 33258 fluorescent nuclear staining; type: cell-based, human; conditions: for genotoxic properties on the differentiated SHSY-5Y cells: 100 μg mL^−1; for Mean NA/1000 cells ± SD: 100 μg mL^−1, 24 h, nuclear abnormalities
Outline: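 SH-SY5Y differentiated with 10 μM retinoic acid for 8 days (medium refreshed every 2 days), then 25 nM BDNF for 5 days. Test compound applied for 24 h. Cells washed in PBS, fixed in 4% paraformaldehyde at 4 °C for 30 min, then stained with Hoechst 33258 (1 mM) for 5 min at room temperature. Micronuclei, lobbed and notched nuclei scored by fluorescence microscopy in 1000 cells per treatment, in triplicate.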

[3] = Experimental water solubility by HPLC; type: physicochemical
[4] = log P by shake-flask method; type: physicochemical; conditions: n-octanol/phosphate buffer solution (PBS), pH 7.4
Outline: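 Shake-flask partition. About 5 mg of test compound dissolved in 1 mL n-octanol and mixed with an equal volume of PBS, pH 7.4. Mixture inverted 200 times over 5 min, then left 30 min to separate. Each phase assayed by HPLC (C18, 250 × 4.6 mm, isocratic H₂O/ACN + 0.1% TFA, 1 mL min⁻¹). log P taken from the concentration ratio of unionized compound between the phases.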

Aβ1–42 aggregation = type: cell-based, human; conditions: Congo red staining, experimental AD model
Outline: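 Differentiated SH-SY5Y cells (retinoic acid, then BDNF) given 20 μM pre-fibrillised Aβ1–42 with test compound. Cells then fixed with 4% paraformaldehyde in PBS at 4 °C for 30 min and PBS-washed. Congo red (1 μM) added for 1 h in the dark, followed by three PBS washes. Bound dye extracted with DMSO, with absorbance read at 497 nm.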

[5] = test system: differentiated SHSY-5Y cell cultures; type: cell-based, human; conditions: compound 50 μg mL^−1, Aβ1–42 20 μM, 24 h
Outline: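 AD model: SH-SY5Y cells differentiated with retinoic acid then BDNF, then exposed to 20 μM Aβ1–42 (fibrillised 24 h in medium). 10⁵ cells seeded; Aβ1–42 with or without test compound (25 or 50 μg mL⁻¹) for 24 h. Cells trypsinised 3 min at 37 °C, spun 500 × g 5 min, stained in binding buffer with Annexin V-FITC and propidium iodide 5 min at room temperature, then analysed by flow cytometry.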

Compound	cytotoxic effect on the differentiated SHSY-5Y cells (MTT cell viability) [1]	genotoxic properties on the differentiated SHSY-5Y cells [2]	Mean NA/1000 cells ± SD [2]	solubility [3]	logP [4]	preventive activity against Aβ1–42 aggregation (Aβ1–42 aggregation)	reduction of the apoptotic cell death ratio [5]
Brc1ccc(-c2csc(/C=C/c3ccccc3)n2)cc1 [6e, (E)-4-(4-Bromophenyl)-2-styrylthiazole]	no cytotoxic effect	did not enhance the genotoxic properties	0.017 NA/1000 cells	0.0175 µg/mL (≈ 0.0511 µM)	4.87	–	–
COc1ccc(/C=C/c2nc(-c3ccc(OC)cc3)cs2)cc1 [6i, (E)-4-(4-Methoxyphenyl)-2-(4-methoxystyryl)thiazole]	no cytotoxic effect	did not enhance the genotoxic properties	0.017 NA/1000 cells	0.0719 µg/mL (≈ 0.222 µM)	4.18	over 80%	30%
